Experiment [1] concerns Pseudomonas aeruginosa. Nature of the experiment: Antimicrobial activity against Pseudomonas aeruginosa PU21 by agar dilution method. The format is functional. In outline: (§1)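 MICs by agar dilution, with β-lactams tested alone. Colistin was the exception, read by Etest strip. Results interpreted according to CLSI guidelines.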
(In agar dilution the substance is mixed into plates at graded concentrations.)

Experiment [2] relates to Escherichia coli. The experiment is described as follows: Antimicrobial activity against Escherichia coli J53 harboring pCHE-B plasmid expressing blaSHV-5 gene by agar dilution in presence of beta-lactamase inhibitor clavulanic acid.
In experiment [3] the test system is Escherichia coli. Nature of the experiment: Antimicrobial activity against Escherichia coli J53 by agar dilution in presence of beta-lactamase inhibitor clavulanic acid.
Experiment [4] deals with Enterobacter cloacae. Nature of the experiment: Antimicrobial activity against Enterobacter cloacae CHE-2 harboring blaGES-5 and blaSHV-5 gene by agar dilution method. Type of experiment: functional. In outline:
as §1

Experiment [5] has as its system Enterobacter cloacae. The experiment is described as follows: Antimicrobial activity against Enterobacter cloacae CHE-2 harboring blaGES-5 and blaSHV-5 gene by agar dilution in presence of beta-lactamase inhibitor clavulanic acid. The format is functional. In outline:
(§2)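 Agar dilution MICs of β-lactams, each tested with clavulanic acid held at a fixed 4 µg/ml. Results interpreted according to CLSI guidelines.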

Experiment [6] concerns Escherichia coli. Nature of the experiment: Antimicrobial activity against Escherichia coli J53 harboring pCHE-A plasmid expressing blaGES-5 gene by agar dilution in presence of beta-lactamase inhibitor clavulanic acid.
In experiment [7] the test system is Escherichia coli. Nature of the experiment: Antimicrobial activity against Escherichia coli J53 harboring pCHE-A plasmid expressing blaGES-5 gene by agar dilution method. Type of experiment: functional.
Experiment [8] relates to Escherichia coli. The experiment is described as follows: Antimicrobial activity against Escherichia coli J53 by agar dilution method. Type of experiment: functional. In outline: as §1
The subject of experiment [9] is Pseudomonas aeruginosa. The experiment is described as follows: Antimicrobial activity against Pseudomonas aeruginosa PU21 by agar dilution in presence of beta-lactamase inhibitor clavulanic acid. The format is functional. In outline:
as §2

Experiment [10] relates to Escherichia coli. The experiment is described as follows: Antimicrobial activity against Escherichia coli J53 harboring pCHE-B plasmid expressing blaSHV-5 gene by agar dilution method. The format is functional.
The test system of experiment [11] is Pseudomonas aeruginosa. The experiment is described as follows: Antimicrobial activity against Pseudomonas aeruginosa PU21 harboring pCHE-A plasmid expressing blaGES-5 gene by agar dilution in presence of beta-lactamase inhibitor clavulanic acid. Type of experiment: functional. In outline: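 MICs by agar dilution. Beta-lactams tested alone and with clavulanic acid held at a fixed 4 µg/ml. Results were interpreted against CLSI guidelines.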

Experiment [12] relates to Pseudomonas aeruginosa. The experiment is described as follows: Antimicrobial activity against Pseudomonas aeruginosa PU21 harboring pCHE-A plasmid expressing blaGES-5 gene by agar dilution method. Type of experiment: functional. The method, boiled down:
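Natural plasmid pCHE-A was electrotransformed into electrocompetent P. aeruginosa PU21, and transformants were selected on agar with ticarcillin 100 µg/ml. MICs by agar dilution, with β-lactams tested alone; colistin by Etest. Interpreted per CLSI.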

≈ marks a conversion by molar mass, not a printed value.

Consider `CC1(C)S[C@@H]2[C@H](NC(=O)[C@H](N)c3ccc(O)cc3)C(=O)N2[C@H]1C(=O)O` [AMOXICILLIN], for which the MIC is more than 512 µg/mL against Pseudomonas aeruginosa [1]; 4 µg/mL with Escherichia coli [2]; 2 µg/mL in the experiment on Escherichia coli [3]; more than 512 µg/mL against Enterobacter cloacae [4]; more than 256 µg/mL with Enterobacter cloacae [5]; 16 µg/mL with Escherichia coli [6]. Besides, the MIC against Escherichia coli [7] was more than 512 µg/mL; in the experiment on Escherichia coli [8], 2 µg/mL (≈ 5.47 µM); with Pseudomonas aeruginosa [9], more than 512 µg/mL; with Escherichia coli [10], more than 512 µg/mL.
As for `CO[C@@]1(NC(=O)Cc2cccs2)C(=O)N2C(C(=O)O)=C(COC(N)=O)CS[C@@H]21` [CEFOXITIN], the MIC with Pseudomonas aeruginosa [1] is more than 512 µg/mL; against Enterobacter cloacae [4], more than 512 µg/mL; against Escherichia coli [7] it was 128 µg/mL (≈ 299 µM); with Escherichia coli [8], 4 µg/mL (≈ 9.36 µM); against Escherichia coli [10], 4 µg/mL (≈ 9.36 µM).
Regarding `CC(C)(O/N=C(\C(=O)N[C@@H]1C(=O)N2C(C(=O)[O-])=C(C[n+]3ccccc3)CS[C@H]12)c1csc(N)n1)C(=O)O` [CEFTAZIDIME], the MIC in the experiment with Pseudomonas aeruginosa [1] was 1 µg/mL (≈ 1.83 µM); in the experiment with Escherichia coli [2], 4 µg/mL; with Escherichia coli [3] it was 0.06 µg/mL; in the experiment on Enterobacter cloacae [4] it was more than 512 µg/mL; in the experiment with Enterobacter cloacae [5] it was 256 µg/mL; in the experiment on Escherichia coli [6], 16 µg/mL. Besides, the MIC came out at 64 µg/mL in the experiment with Pseudomonas aeruginosa [11]; 128 µg/mL (≈ 234 µM) against Escherichia coli [7]; 0.06 µg/mL (≈ 0.11 µM) in the experiment with Escherichia coli [8]; 256 µg/mL (≈ 468 µM) against Pseudomonas aeruginosa [12]; 1 µg/mL with Pseudomonas aeruginosa [9]; 256 µg/mL (≈ 468 µM) in the experiment on Escherichia coli [10].
`C[C@@H](O)[C@H]1C(=O)N2C(C(=O)O)=C(S[C@@H]3CN[C@H](C(=O)Nc4cccc(C(=O)O)c4)C3)[C@H](C)[C@H]12` [ERTAPENEM]: the MIC in the experiment with Pseudomonas aeruginosa [1] is 8 µg/mL (≈ 16.8 µM); against Enterobacter cloacae [4] it was more than 32 µg/mL; against Escherichia coli [7], 0.12 µg/mL (≈ 0.252 µM); against Escherichia coli [8] it was 0.03 µg/mL (≈ 0.0631 µM); with Pseudomonas aeruginosa [12], more than 32 µg/mL; in the experiment with Escherichia coli [10], 0.06 µg/mL (≈ 0.126 µM).
Regarding `C[C@@H](O)[C@H]1C(=O)N2C(C(=O)O)=C(SCCNC=N)C[C@H]12` [IMIPENEM ANHYDROUS], the MIC was 2 µg/mL (≈ 6.68 µM) against Pseudomonas aeruginosa [1]; more than 32 µg/mL against Enterobacter cloacae [4]; 1 µg/mL (≈ 3.34 µM) with Escherichia coli [7]; 16 µg/mL (≈ 53.4 µM) with Pseudomonas aeruginosa [12]; 0.06 µg/mL (≈ 0.2 µM) against Escherichia coli [10].
Turning to `C[C@@H](O)[C@H]1C(=O)N2C(C(=O)O)=C(S[C@@H]3CN[C@H](C(=O)N(C)C)C3)[C@H](C)[C@H]12` [MEROPENEM], the MIC against Pseudomonas aeruginosa [1] was 0.5 µg/mL (≈ 1.3 µM); in the experiment with Enterobacter cloacae [4], more than 32 µg/mL; in the experiment on Escherichia coli [7], 0.25 µg/mL (≈ 0.652 µM); in the experiment with Escherichia coli [8], 0.03 µg/mL (≈ 0.0782 µM); in the experiment with Pseudomonas aeruginosa [12], more than 32 µg/mL; with Escherichia coli [10], 0.06 µg/mL (≈ 0.156 µM).

In general, MIC refers to the lowest concentration that inhibits growth of the organism.

The record behind these values is ChEMBL document CHEMBL1649460, “Integron mobilization unit as a source of mobility of antibiotic resistance genes” (2009).
